Measurements from ChEMBL document CHEMBL1130143, “Probes for narcotic receptor-mediated phenomena. 25. Synthesis and evaluation of N-alkyl-substituted (alpha-piperazinylbenzyl)benzamides as novel, highly selective delta opioid receptor agonists” (J Med Chem, 1997).

Tests used:
[1] = biological target: Opioid receptors; mu & delta (Rattus norvegicus) (UniProt P33533+P33535); assay: Binding affinity ratio on mu opioid receptor( rat brain membranes) with respect to delta opioid receptor (rat brain membranes)
In short: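 Ratio of IC50 from [³H]DAMGO binding to rat brain membranes over IC50 from [³H]DADLE binding to rat brain membranes (μ sites blocked with 100 nM DAMGO). Both assays run at 25 °C in Tris-HCl pH 7.4, nine concentrations, run twice.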

[2] = organism: Cavia porcellus; assay: Binding affinity ratio of kappa opioid receptor (guinea pig brain membranes) with respect to delta opioid receptor( rat brain membranes); type: cell membranes; conditions: Membrane
In short: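 Ratio of IC50 from [³H]U69,593 binding to μ/δ-depleted guinea pig brain membranes over IC50 from [³H]DADLE binding to rat brain membranes (μ sites blocked with 100 nM DAMGO). Both assays run at 25 °C in Tris-HCl pH 7.4, nine concentrations, run twice.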

[3] = biological target: T1, Delta-type opioid receptor (Rattus norvegicus, UniProt P33533); assay: Binding affinity for Opioid receptor delta 1 by the inhibition of binding of [3H]DADAL in rat brain membranes.; type: cell membranes
In short: (§1)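 Rat brain membranes labelled with [³H]DADLE at 1.7-2.5 nM. Incubation 3-4 h at 25 °C in Tris-HCl pH 7.4 with 100 mM choline chloride, 3 mM MnCl₂, protease inhibitor cocktail and 100 nM DAMGO to block μ sites. Nonspecific binding defined with 20 μM levallorphan. Nine test concentrations, run twice. IC50 reported.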

[4] = biological target: Delta-type opioid receptor (Homo sapiens, UniProt P41143); assay: Binding affinity for Opioid receptor delta 1 by the inhibition of binding of [3H]-p-DPDPE human cloned receptors.
In short: (§2)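 Crude membranes from CHO cells stably expressing human δ receptor, with 0.75 nM [³H]-p-Cl-DPDPE. Samples incubated 3 h at 25 °C; nonspecific binding from 10 μM naltrexone; 10 inhibitor concentrations, with totals in duplicate. Filtered on PEI-treated glass-fiber filters, washed with cold saline, scintillation counted. IC50 by nonlinear regression.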

[5] = biological target: Kappa-type opioid receptor (Cavia porcellus, UniProt P41144); assay: Binding affinity for Opioid receptor kappa 1 by the inhibition of binding of [3H]U-69593 in guinea pig brain membranes.; type: cell membranes
In short: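 Guinea pig brain membranes, first depleted of μ and δ sites by pretreatment with irreversible ligands BIT and FIT. Nonspecific binding from 1 μM U69,593. Nine concentrations, run twice. IC50 reported.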

[6] = biological target: Mu-type opioid receptor (Rattus norvegicus, UniProt P33535); assay: Binding affinity for Opioid receptor mu 1 by the inhibition of binding of [3H]DAMGO in rat brain membranes.; type: cell membranes
In short: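 Rat brain membranes with [³H]DAMGO at 1-3 nM, incubated 4 h at 25 °C in 50 mM Tris-HCl pH 7.4 plus protease inhibitor cocktail. Nonspecific binding measured with 20 μM levallorphan. Radioligand displaced by nine drug concentrations, in two runs. Drugs diluted in 10 mM Tris-HCl pH 7.4 containing 1 mg/mL BSA. IC50 reported.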

[7] = biological target: Mu-type opioid receptor (Homo sapiens, UniProt P35372); assay: Binding affinity for micro receptors by the inhibition of binding of [3H]DAMGO to Opioid receptor mu 1 in human cloned receptors.
In short: as §2, with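 “B82 mouse fibroblasts” for “CHO cells”, “μ” for “δ”, “1.0” for “0.75”, “[³H]DAMGO.” for “[³H]-p-Cl-DPDPE.”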

[8] = biological target: Opioid receptors; mu & delta (Homo sapiens) (UniProt P41143+P35372); assay: Relative binding affinity to mu and delta opioid receptors; type: protein assay
[9] = biological target: T1, Delta-type opioid receptor; assay: Binding affinity for Opioid receptor delta 1 as inhibition of [3H]DADAL binding to rat brain membranes; type: cell membranes, Membrane; in short: as §1

Chain of Delta-type opioid receptor (Homo sapiens, UniProt P41143) (P41143 whole entry): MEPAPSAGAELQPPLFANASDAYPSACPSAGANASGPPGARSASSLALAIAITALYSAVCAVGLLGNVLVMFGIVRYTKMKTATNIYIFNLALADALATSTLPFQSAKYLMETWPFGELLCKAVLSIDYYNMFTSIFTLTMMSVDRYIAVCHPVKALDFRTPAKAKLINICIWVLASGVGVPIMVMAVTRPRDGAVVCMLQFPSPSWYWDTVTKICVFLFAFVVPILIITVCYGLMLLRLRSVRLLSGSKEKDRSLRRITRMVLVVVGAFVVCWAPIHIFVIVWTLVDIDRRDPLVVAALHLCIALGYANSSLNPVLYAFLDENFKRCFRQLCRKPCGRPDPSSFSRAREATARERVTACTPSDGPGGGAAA
Chain of Mu-type opioid receptor (Rattus norvegicus, UniProt P33535) (P33535 whole entry): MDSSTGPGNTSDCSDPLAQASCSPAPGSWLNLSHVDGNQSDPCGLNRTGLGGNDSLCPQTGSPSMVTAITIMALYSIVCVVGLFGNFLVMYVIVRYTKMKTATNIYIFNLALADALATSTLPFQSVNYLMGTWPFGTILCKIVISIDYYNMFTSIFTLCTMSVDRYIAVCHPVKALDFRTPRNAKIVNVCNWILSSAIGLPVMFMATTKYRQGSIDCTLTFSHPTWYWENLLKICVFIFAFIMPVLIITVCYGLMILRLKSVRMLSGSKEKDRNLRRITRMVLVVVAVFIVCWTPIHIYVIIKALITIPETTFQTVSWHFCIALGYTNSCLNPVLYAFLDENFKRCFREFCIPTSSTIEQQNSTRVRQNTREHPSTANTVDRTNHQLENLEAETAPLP
Chain of Mu-type opioid receptor (Homo sapiens, UniProt P35372) (P35372 whole entry): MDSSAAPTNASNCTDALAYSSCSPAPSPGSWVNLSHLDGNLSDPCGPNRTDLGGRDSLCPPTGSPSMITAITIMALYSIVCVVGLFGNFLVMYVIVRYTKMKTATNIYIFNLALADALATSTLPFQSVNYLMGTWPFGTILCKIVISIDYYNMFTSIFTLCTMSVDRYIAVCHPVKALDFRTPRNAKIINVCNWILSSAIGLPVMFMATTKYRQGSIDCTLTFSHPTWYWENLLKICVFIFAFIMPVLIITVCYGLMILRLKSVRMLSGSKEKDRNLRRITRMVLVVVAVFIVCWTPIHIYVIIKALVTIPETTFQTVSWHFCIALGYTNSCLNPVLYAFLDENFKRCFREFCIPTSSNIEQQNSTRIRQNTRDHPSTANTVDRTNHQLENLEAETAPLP
Chain of Opioid receptors; mu & delta (Homo sapiens) (P35372 whole entry, looked up): as the sequence (P35372 whole entry) above
Chain of Opioid receptors; mu & delta (Homo sapiens) (P41143 whole entry, looked up): as the sequence (P41143 whole entry) above
Chain of Opioid receptors; mu & delta (Rattus norvegicus) (P33533 whole entry, looked up): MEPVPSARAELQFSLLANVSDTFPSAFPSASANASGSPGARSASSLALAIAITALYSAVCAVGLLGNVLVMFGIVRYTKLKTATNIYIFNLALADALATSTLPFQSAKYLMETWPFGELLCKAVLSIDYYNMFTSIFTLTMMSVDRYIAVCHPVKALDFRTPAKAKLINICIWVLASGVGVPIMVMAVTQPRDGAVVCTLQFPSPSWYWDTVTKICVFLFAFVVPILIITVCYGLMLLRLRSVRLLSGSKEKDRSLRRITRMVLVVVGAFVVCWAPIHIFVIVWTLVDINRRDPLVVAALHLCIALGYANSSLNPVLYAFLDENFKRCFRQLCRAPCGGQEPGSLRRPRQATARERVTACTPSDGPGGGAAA
Chain of Opioid receptors; mu & delta (Rattus norvegicus) (P33535 whole entry, looked up): as the sequence (P33535 whole entry) above
T1 sequence (P33533 whole entry): as the sequence (P33533 whole entry, looked up) above
Chain of Kappa-type opioid receptor (P41144 whole entry): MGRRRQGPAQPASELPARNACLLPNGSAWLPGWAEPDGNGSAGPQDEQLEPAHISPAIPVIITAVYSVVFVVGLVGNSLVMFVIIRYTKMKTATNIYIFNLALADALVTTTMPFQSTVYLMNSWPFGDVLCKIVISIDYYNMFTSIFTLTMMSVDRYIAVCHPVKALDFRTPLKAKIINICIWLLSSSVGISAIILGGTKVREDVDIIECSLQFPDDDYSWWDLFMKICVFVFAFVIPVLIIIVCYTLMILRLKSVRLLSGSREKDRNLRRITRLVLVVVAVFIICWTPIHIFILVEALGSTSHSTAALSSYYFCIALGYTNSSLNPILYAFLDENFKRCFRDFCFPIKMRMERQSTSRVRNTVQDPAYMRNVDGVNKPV

| Compound | Ratio [1] | Ratio [2] | IC50 [3] | IC50 [4] | IC50 [5] | IC50 [6] | IC50 [7] | Mu/delta ratio [8] | IC50 [9] |
| --- | --- | --- | --- | --- | --- | --- | --- | --- | --- |
| C=CCN1C[C@H](C)N([C@H](c2ccc(C(=O)N3CCCCCC3)cc2)c2cccc(OC)c2)C[C@H]1C | > 305 | > 1220 | 8.2 nM | 13 nM | > 10000 nM | > 2500 nM | 4470 nM | 344 |  |
| C=CCN1C[C@H](C)N([C@@H](c2ccc(C(=O)N(CCCC)CCCC)cc2)c2cccc(OC)c2)C[C@H]1C | > 5.5 | > 5.5 | 129 nM |  | > 2500 nM | > 2500 nM |  |  |  |
| C=CCN1C[C@H](C)N([C@H](c2ccc(C(=O)N3CCCC3)cc2)c2cccc(OC)c2)C[C@H]1C | > 138 | > 552 | 18.1 nM | 26.6 nM | > 10000 nM | > 2500 nM | 6190 nM | 233 |  |
| C=CCN1C[C@H](C)N([C@@H](c2ccc(C(=O)N(CC)CCCC)cc2)c2cccc(OC)c2)C[C@H]1C | 39 | > 66 | 151 nM |  | > 10000 nM | 5880 nM |  |  |  |
| C=CCN1C[C@H](C)N([C@H](c2ccc(C(=O)NC(CC)CC)cc2)c2cccc(OC)c2)C[C@H]1C | > 14 | > 14 | 176 nM |  | > 2500 nM | > 2500 nM |  |  |  |
| C=CCN1C[C@H](C)N([C@H](c2ccc(C(=O)N3CCCCC3)cc2)c2cccc(OC)c2)C[C@H]1C | > 171 | > 684 | 14.6 nM | 38 nM | > 10000 nM | > 2500 nM | 6000 nM | 158 |  |
| C=CCN1C[C@H](C)N([C@@H](c2ccc(C(=O)N3CCCC3)cc2)c2cccc(OC)c2)C[C@H]1C | > 9.4 | > 38 | 265 nM |  | > 10000 nM | > 2500 nM |  |  |  |
| C=CCN1C[C@H](C)N([C@H](c2ccc(C(=O)N(C)CC)cc2)c2cccc(OC)c2)C[C@H]1C | 1760 | > 2380 | 4.2 nM | 8 nM | > 10000 nM | 7370 nM | 12100 nM | 1510 |  |
| C=CCN1C[C@H](C)N([C@@H](c2ccc(C(=O)N(CCC)CCC)cc2)c2cccc(OC)c2)C[C@H]1C | 28 | > 65 | 153 nM |  | > 10000 nM | 4340 nM |  |  |  |
| C=CCN1C[C@H](C)N([C@@H](c2ccc(C(N)=O)cc2)c2cccc(OC)c2)C[C@H]1C | > 6.4 | > 6.4 | 389 nM |  | > 2500 nM | > 2500 nM |  |  |  |
| C=CCN1C[C@H](C)N([C@@H](c2ccc(C(=O)N(C(C)C)C(C)C)cc2)c2cccc(OC)c2)C[C@H]1C | > 7.3 | > 7.3 | 344 nM |  | > 2500 nM | > 2500 nM |  |  |  |
| C=CCN1C[C@H](C)N([C@H](c2ccc(C(=O)N(CC)CC)cc2)c2cccc(OC)c2)C[C@H]1C [SNC-80] |  |  |  |  | 7070 nM |  |  |  |  |
| C=CCN1C[C@H](C)N([C@H](c2ccc(C(=O)N(C(C)C)C(C)C)cc2)c2cccc(OC)c2)C[C@H]1C | > 352 | > 352 | 7.1 nM | 5 nM | > 2500 nM | > 2500 nM | 6840 nM | 1370 |  |
| C=CCN1C[C@H](C)N([C@@H](c2ccc(C(=O)NCC)cc2)c2cccc(OC)c2)C[C@H]1C | 4.9 | 48 | 34.4 nM |  | 1630 nM | 169 nM |  |  |  |
| C=CCN1C[C@H](C)N([C@H](c2ccc(C(=O)NC(C)(C)C)cc2)c2cccc(OC)c2)C[C@H]1C | > 8.9 | > 8.9 | 281 nM |  | > 2500 nM | > 2500 nM |  |  |  |
| C=CCN1C[C@H](C)N([C@H](c2ccc(C(=O)N(CC)CCCC)cc2)c2cccc(OC)c2)C[C@H]1C | 286 | > 1520 | 6.6 nM | 10.2 nM | > 10000 nM | 1890 nM | 3340 nM | 327 |  |
| C=CCN1C[C@H](C)N([C@@H](c2ccc(C(=O)N3CCCCC3)cc2)c2cccc(OC)c2)C[C@H]1C | > 5.5 | > 22 | 450 nM |  | > 10000 nM | > 2500 nM |  |  |  |
| C=CCN1C[C@H](C)N([C@@H](c2ccc(C(=O)N(C)C)cc2)c2cccc(OC)c2)C[C@H]1C | > 11 | > 11 | 234 nM |  | > 2500 nM | > 2500 nM |  |  |  |
| C=CCN1C[C@H](C)N([C@H](c2ccc(C(=O)NCC)cc2)c2cccc(OC)c2)C[C@H]1C | 1.6 | 2.3 |  |  | 345 nM | 242 nM |  |  | 150 nM |
| C=CCN1C[C@H](C)N([C@@H](c2ccc(C(=O)N(C)CC)cc2)c2cccc(OC)c2)C[C@H]1C | > 41 | > 41 | 60.6 nM |  | > 2500 nM | > 2500 nM |  |  |  |
| C=CCN1C[C@H](C)N([C@H](c2ccc(C(N)=O)cc2)c2cccc(OC)c2)C[C@H]1C | > 5.5 | > 5.5 | 451 nM |  | > 2500 nM | > 2500 nM |  |  |  |
| C=CCN1C[C@H](C)N([C@@H](c2ccc(C(=O)N3CCCCCC3)cc2)c2cccc(OC)c2)C[C@H]1C | > 20 | > 81 | 124 nM |  | > 2500 nM | > 2500 nM |  |  |  |
| C=CCN1C[C@H](C)N([C@H](c2ccc(C(=O)N(C)C)cc2)c2cccc(OC)c2)C[C@H]1C | 679 | > 2080 | 4.8 nM | 18 nM | > 10000 nM | 3260 nM | 9720 nM | 540 |  |
| C=CCN1C[C@H](C)N([C@H](c2ccc(C(=O)N(CCCC)CCCC)cc2)c2cccc(OC)c2)C[C@H]1C | > 71 | > 71 | 34.5 nM |  | > 2500 nM | > 2500 nM |  |  |  |
| C=CCN1C[C@H](C)N([C@H](c2ccc(C(=O)N(CCC)CCC)cc2)c2cccc(OC)c2)C[C@H]1C | 305 | > 763 | 13.1 nM | 7.5 nM | > 10000 nM | 3990 nM | 6080 nM | 811 |  |
